Results published in ChEMBL document CHEMBL1629539, “Configuration of the 5'-methyl group modulates the biophysical and biological properties of locked nucleic acid (LNA) oligonucleotides” (J Med Chem, 2010).
Activity calls are given as the source filed them. The rule behind the calls is not given here.

What was measured:
[1] = test system: snake venom phosphodiesterase; assay: Chemical stability in presence of snake venom phosphodiesterase assessed as half life; assay type: physicochemical
Mus musculus = assay: Reduction in PTEN mRNA expression in BALB/c mouse liver at 12 mg/kg, ip administered as single dose measured 72 hrs post dose; assay type: functional
In short: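 Single ip injection at 12 or 60 mg/kg of phosphorothioate gapmer (14-base deoxy gap, two modified nucleotides per wing) against PTEN in Balb-c mice, n = 4/group. After sacrifice, liver PTEN mRNA reported as % down-regulation versus saline controls, and plasma ALT (IU/L) measured as the liver toxicity read-out.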

Structure (SMILES) | half-life [1] | inhibition (Mus musculus)
Cc1cn([C@H]2C[C@H](OP(=O)(O)OC[C@H]3O[C@@H](n4cc(C)c(=O)[nH]c4=O)C[C@@H]3OP(=O)(O)OC[C@H]3O[C@@H](n4cc(C)c(=O)[nH]c4=O)C[C@@H]3OP(=O)(O)OC[C@H]3O[C@@H](n4cc(C)c(=O)[nH]c4=O)C[C@@H]3OP(=O)(O)OC[C@H]3O[C@@H](n4cc(C)c(=O)[nH]c4=O)C[C@@H]3OP(=O)(O)OC[C@H]3O[C@@H](n4cc(C)c(=O)[nH]c4=O)C[C@@H]3OP(=O)(O)OC[C@H]3O[C@@H](n4cc(C)c(=O)[nH]c4=O)C[C@@H]3OP(=O)(O)OC[C@H]3O[C@@H](n4cc(C)c(=O)[nH]c4=O)C[C@@H]3OP(=O)(O)OC[C@H]3O[C@@H](n4cc(C)c(=O)[nH]c4=O)C[C@@H]3OP(=O)(O)OC[C@H]3O[C@@H](n4cc(C)c(=O)[nH]c4=O)C[C@@H]3OP(=O)(O)OC[C@@]34CO[C@@H]([C@H](n5ccc(=O)[nH]c5=O)O3)[C@@H]4OP(=O)(O)O[C@H](C)[C@@]34CO[C@@H]([C@H](n5ccc(=O)[nH]c5=O)O3)[C@@H]4O)[C@@H](CO)O2)c(=O)[nH]c1=O | 210 min | –
Cc1cn([C@@H]2O[C@@]3(COP(O)(=S)O[C@H]4[C@H]5OC[C@]4(COP(O)(=S)O[C@H]4[C@H]6OC[C@]4(COP(O)(=S)O[C@H]4[C@H]7OC[C@]4(COP(O)(=S)O[C@H]4[C@H]8OC[C@]4(COP(O)(=S)O[C@H]4[C@H]9OC[C@]4(COP(O)(=S)O[C@H]4[C@H]%10OC[C@]4(COP(O)(=S)O[C@H]4[C@H]%11OC[C@]4(COP(O)(=S)O[C@H]4[C@H]%12OC[C@]4(COP(O)(=S)O[C@H]4[C@H]%13OC[C@]4([C@H](C)O)O[C@H]%13n4ccc(N)nc4=O)O[C@H]%12n4ccc(=O)[nH]c4=O)O[C@H]%11n4cnc%11c(=O)[nH]c(N)nc%114)O[C@H]%10n4ccc(N)nc4=O)O[C@H]9n4cc(C)c(=O)[nH]c4=O)O[C@H]8n4cnc8ncnc(N)c84)O[C@H]7[n+]4c[nH]c7nc(N)[nH]c(=O)c74)O[C@H]6n4ccc(N)nc4=O)O[C@H]5n4ccc(N)nc4=O)CO[C@@H]2[C@@H]3OP(O)(=S)OC[C@@]23CO[C@@H]([C@H](n4ccc(N)nc4=O)O2)[C@@H]3OP(O)(=S)OC[C@@]23CO[C@@H]([C@H](n4cc(C)c(=O)[nH]c4=O)O2)[C@@H]3OP(O)(=S)OC[C@@]23CO[C@@H]([C@H]([n+]4c[nH]c5nc(N)[nH]c(=O)c54)O2)[C@@H]3OP(O)(=S)OC[C@@]23CO[C@@H]([C@H]([n+]4c[nH]c5nc(N)[nH]c(=O)c54)O2)[C@@H]3OP(O)(=S)OC[C@@]23CO[C@@H]([C@H](n4cnc5ncnc(N)c54)O2)[C@@H]3OP(O)(=S)OC[C@@]23CO[C@@H]([C@H](n4cc(C)c(=O)[nH]c4=O)O2)[C@@H]3OP(O)(=S)OC[C@@]23CO[C@@H]([C@H](n4ccc(=O)[nH]c4=O)O2)[C@@H]3OP(O)(=S)OC[C@@]23CO[C@@H]([C@H](n4ccc(=O)[nH]c4=O)O2)[C@@H]3O)c(=O)[nH]c1=O (some centres undefined) | – | Active
Cc1cn([C@H]2C[C@H](OP(=O)(O)OC[C@H]3O[C@@H](n4cc(C)c(=O)[nH]c4=O)C[C@@H]3OP(=O)(O)OC[C@H]3O[C@@H](n4cc(C)c(=O)[nH]c4=O)C[C@@H]3OP(=O)(O)OC[C@H]3O[C@@H](n4cc(C)c(=O)[nH]c4=O)C[C@@H]3OP(=O)(O)OC[C@H]3O[C@@H](n4cc(C)c(=O)[nH]c4=O)C[C@@H]3OP(=O)(O)OC[C@H]3O[C@@H](n4cc(C)c(=O)[nH]c4=O)C[C@@H]3OP(=O)(O)OC[C@H]3O[C@@H](n4cc(C)c(=O)[nH]c4=O)C[C@@H]3OP(=O)(O)OC[C@H]3O[C@@H](n4cc(C)c(=O)[nH]c4=O)C[C@@H]3OP(=O)(O)OC[C@H]3O[C@@H](n4cc(C)c(=O)[nH]c4=O)C[C@@H]3OP(=O)(O)OC[C@H]3O[C@@H](n4cc(C)c(=O)[nH]c4=O)C[C@@H]3OP(=O)(O)OC[C@@]34CO[C@@H]([C@H](n5ccc(=O)[nH]c5=O)O3)[C@@H]4OP(=O)(O)O[C@@H](C)[C@@]34CO[C@@H]([C@H](n5ccc(=O)[nH]c5=O)O3)[C@@H]4O)[C@@H](CO)O2)c(=O)[nH]c1=O | 486 min | –
Cc1cn([C@H]2CC(OP(=O)(O)OC[C@H]3O[C@@H](n4cc(C)c(=O)[nH]c4=O)C[C@@H]3OP(=O)(O)OC[C@H]3O[C@@H](n4cc(C)c(=O)[nH]c4=O)C[C@@H]3OP(=O)(O)OC[C@H]3O[C@@H](n4cc(C)c(=O)[nH]c4=O)C[C@@H]3OP(=O)(O)OC[C@H]3O[C@@H](n4cc(C)c(=O)[nH]c4=O)C[C@@H]3OP(=O)(O)OC[C@H]3O[C@@H](n4cc(C)c(=O)[nH]c4=O)C[C@@H]3OP(=O)(O)OC[C@H]3O[C@@H](n4cc(C)c(=O)[nH]c4=O)C[C@@H]3OP(=O)(O)OC[C@H]3O[C@@H](n4cc(C)c(=O)[nH]c4=O)C[C@@H]3OP(=O)(O)OC[C@H]3O[C@@H](n4cc(C)c(=O)[nH]c4=O)C[C@@H]3OP(=O)(O)OC[C@H]3O[C@@H](n4cc(C)c(=O)[nH]c4=O)C[C@@H]3OP(=O)(O)OC[C@@]34CO[C@@H]([C@H](n5ccc(=O)[nH]c5=O)O3)[C@@H]4OP(=O)(O)OC[C@@]34CO[C@@H]([C@H](n5ccc(=O)[nH]c5=O)O3)[C@@H]4O)[C@@H](CO)O2)c(=O)[nH]c1=O (some centres undefined) | 2.6 min | –
